BaF3 tox: counter-screen for JAK2V617F inhibitors: parental Ba/F3 viability inhibitors. CellTiter-Glo ATP luminescence. inhibition, % at 5.6 µM. 220,000 compounds, 1.1% hits;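 active = inhibition above a per-campaign cutoff, the mean inhibition of all tested compounds plus 3 SD, cut at about 27% in these data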;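 also: 0% = DMSO wells and 100% = JAK Inhibitor I control wells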
Ba/F3 V617F tox: lowers viability of Ba/F3 cells expressing EpoR and JAK2V617F. inhibition, % at 5.6 µM. ATP luminescence. 220,000 compounds, 1.1% hits;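 active = inhibition above the campaign mean plus 3 SD over all tested compounds, cut at about 24% in these data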;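 also: cytokine-independent growth of Ba/F3 cells driven by EpoR plus mutant JAK2; 0% = DMSO-treated cells and 100% = JAK inhibitor I control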
MT stabilize HCS: stabilizes microtubules in HeLa cells | HeLa tubulin immunostaining HCS, 24 h; share of cells brighter than vehicle mean+2SD | % tubulin-high responders, % at 10 µM | 200,000 compounds, 0.83% hits | AID 2205;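 active = plate Z-score above 3 for both tubulin-high and condensed-nucleus cell shares, with cell loss under 80%, at 10 µM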;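 also: anti alpha tubulin signal scored within the nucleus-defined area of each cell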
IEC-6 cytotox: counter-screen for KLF5 inhibitors: cytotoxicity in IEC-6 cells; IEC-6 cytotoxicity, luminescence viability; inhibition, % at 5 µM; 290,000 compounds, 0.78% hits; AID 1825; in the data active = inhibition above about 22%;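 also: 0% = plate median of test compound wells and 100% = cytotoxic reference compound wells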
bCat nuc transl: alters nuclear translocation of beta-catenin in HeLa cells. immunofluorescence imaging. nuclear translocation activity, % at 5 µM. 190,000 compounds, 0.3% hits;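 active = nuclear translocation activity above 50% at 5 µM, with a well cell count of 50 or more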;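 also: per-cell ratio of nuclear to cytoplasmic median beta-catenin stain intensity; plate controls were DMSO negative control for no effect and GSK-3 inhibitor IX positive control for full effect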
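test system = HeLa cells, endogenous beta-catenin | dosing = single 5 µM dose plus 0.02–20 µM confirmation series | times = compound treatment 24 h, 37°C, 5% CO2 | technique = beta-catenin immunofluorescence imaging with DAPI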
KLF5 inhibitor: inhibitors of KLF5 expression | DLD-1 KLF5 promoter-luciferase reporter, luminescence | inhibition, % at 5 µM | 290,000 compounds, 0.23% hits;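 active = inhibition above a per-plate limit of that plate's mean compound inhibition plus 3 SD, cut at about 60% in these data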;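 also: 0% = DMSO wells and 100% = LY294002 at 200 µM; higher means less KLF5 promoter-driven luciferase light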
An asterisk follows results filed as active; i = inactive; . = no result given. Compounds with a hit are over-represented: about 2.1% of the library has one in this group of screens.

SMILES	BaF3 tox	Ba/F3 V617F tox	MT stabilize HCS	IEC-6 cytotox	bCat nuc transl	KLF5 inhibitor
O=C(NCCNC(=O)c1cnccn1)c1ccc(Cl)c(Cl)c1	.	.	.	11	.	-14
CCSC1=C(C#N)C(c2ccc(C)s2)CC(=O)N1 (centres undefined)	0	-2	3	-1	0	-3
CN(C)c1ccc(C(=O)c2ccc(N(C)C)c(N)c2)cc1N	10	-2	23*	4	5	-12
Cc1cnc(C(=O)Nc2ccc(N3CCN(C(=O)OC(C)(C)C)CC3)cc2)cn1	7	0	39*	-3	68*	-3
CCOc1cc(C(=O)Nc2cnccn2)cc(OCC)c1OCC	3	0	38*	9	4	18
Cc1nn(-c2ccc(F)cc2)c(C)c1NS(=O)(=O)c1ccc2ccccc2c1	4	0	26*	1	-1	-19
CC(C)(C)c1ccc(OCCCC(=O)Nc2ccc(S(N)(=O)=O)cc2)cc1	2	-4	3	10	1	-79
Cc1cc(NO)c(C(C)C)cc1N=O	45*	51*	3	5	-1	-15
CC(=O)n1cc(N(C(=O)CCl)c2ccc(C)cc2)c2ccccc21	28*	99*	.	23*	0	-7
CCc1ccc(-c2cc(C(F)(F)F)n3nc(C(=O)Nc4cnn(Cc5ccccc5C)c4)cc3n2)s1	-1	0	i	-1	.	-41
C/C(=N/NC(=O)c1ccncc1)c1ccccc1	.	.	.	-5	.	-19
COc1ccccc1CNC(=O)C1CCCN(S(=O)(=O)c2ccc3c(c2)CC(C)N3C(C)=O)C1 (centres undefined)	.	.	.	1	.	23
CCc1ccccc1NC(=O)C1CCCN1C(=O)NCc1ccccc1 (centres undefined)	.	.	.	0	.	-14
Cn1nnnc1Sc1ncnc2scc(-c3ccc(F)cc3)c12	7	27*	12	31*	-3	-3
Cc1nn(-c2ccc(Cl)cc2)c(=O)c2c(C)noc12	-6	-4	.	-4	1	-23
CCN(CC)CCNC(=O)c1cc2c(-c3ccc(Cl)cc3)nn(C)c2s1	8	3	3	9	.	-12
COc1ccc2c(c1)[N+](C)(C)C(C)(C)C=C2C	47*	26*	3	-1	2	7
c1ccc(Cn2c(-c3ccccc3)c[n+]3c2SCCC3)cc1	63*	73*	.	-4	1	-8
Cc1ccc(NC(=S)NC(=O)c2ccc(F)cc2)cc1S(=O)(=O)Nc1cccc(Cl)c1	7	3	20*	11	5	26
CCc1nnc(NC(=O)CSc2nnc(-c3ccccc3OC)n2-c2ccc(C)cc2)s1	7	0	2	-3	2	-42
CC(C)n1c(NCc2ccc(N(C)C)cc2)nc2ccccc21	5	0	3	-11	0	-29
COC(=O)C(Cc1ccc(O)cc1)NC(=O)CCOc1ccc(OC)cc1 (centres undefined)	.	.	.	-3	.	-32
Cc1noc(C)c1C(=O)N1CCCC1	4	3	2	2	.	-30
CN1/C(=N\O)c2cccc3cccc1c23	1	-1	5	-1	1	-1
CC(C)(C)SCCNS(=O)(=O)c1ccc2ccccc2c1	0	-2	2	0	.	-3
SMILES	BaF3 tox	Ba/F3 V617F tox	MT stabilize HCS	IEC-6 cytotox	bCat nuc transl	KLF5 inhibitor
COn1c(C)c(C(C)=O)c2c3nonc3ccc21	96*	2	7	2	-2	-34
O=C1N/C(=N\N=C\c2cccs2)SC1Cc1cccc(Cl)c1Cl (centres undefined)	-3	-1	13	1	60*	-8
O=C(Nc1ccc(F)cc1)C(=O)c1c(O)[nH]c2ccc([N+](=O)[O-])cc12	-1	-3	.	-2	0	-12
CN1CCN(c2ccc([N+](=O)[O-])cc2C(=O)c2ccc(Br)cc2)CC1	2	-2	20*	6	64*	-4
Oc1cccc(Nc2nc(O)c(/C=C3\C=Nc4ccccc43)s2)c1	-6	2	.	5	2	-52
COCCn1c(SCC(=O)N2CCCc3ccccc32)nc2ccccc2c1=O	60*	6	8	2	-2	6
COc1ccc(S(=O)(=O)Nc2cc3c4c(oc3c3ccccc23)CCCC4=O)cc1	9	4	25*	8	-1	24
O=C(Oc1ccc(C(=S)N2CCOCC2)cc1)c1cccc(Cl)c1	.	.	.	8	.	-5
COc1ccc(/C=N/NC(=O)c2ccc(Cl)cc2Cl)cc1COC(C)=O	2	4	21*	10	2	-4
O=[N+]([O-])c1ccc(C[n+]2ccc(Cc3ccccc3)cc2)cc1	37*	13	2	-1	0	-18
Cc1ccc(N/C(N)=N/c2nc3c(c(=O)[nH]2)CCCC3)c(C)c1	4	1	20*	2	10	2
Cc1oc2c(Cl)c(Cl)c(O)c(CN(C)C)c2c1C(=O)c1ccc(Cl)cc1	.	.	.	-13	.	-31
Cn1c(=O)cc(OCCCC(=O)NC2CCCC2)c2ccccc21	45*	51*	4	21	3	-45
COc1cccc(NC(=O)CSc2nc3ccccc3nc2N2CCCC2)c1	.	.	.	9	.	-8
CC1(C)CC(=O)C/C(=N\NC(=O)CCc2ccc(S(=O)(=O)N3CCOCC3)cc2)C1	5	1	3	2	0	-26
COc1cc(C2Nc3ccc4ncccc4c3C3=C2C(=O)CCC3)cc(OC)c1O (centres undefined)	7	0	48*	2	0	-47
CCOc1ccc(C(=O)C[n+]2cccc3cc(C)ccc32)cc1	.	.	.	1	.	-10
COc1ccc(C[C@H]2COC(=O)[C@@H]2Cc2ccc(OC3OC(CO)C(O)C(O)C3O)c(OC)c2)cc1OC (some centres undefined)	41*	23	3	2	.	-11
CC1=NCCN1S(=O)(=O)c1cc([N+](=O)[O-])ccc1Cl	6	-6	3	-1	0	-33
CCOc1cc(Br)ccc1S(=O)(=O)N1CC(C)OC(C)C1 (centres undefined)	93*	1	2	3	-2	-21
COc1ccc(NC(=O)/C(=C\c2ccco2)NC(=O)c2ccco2)cc1	.	.	.	0	.	5
COc1ccccc1N1CCN(S(=O)(=O)c2ccc3c(c2)NC(=O)C(C)C(=O)N3)CC1 (centres undefined)	.	.	.	-7	.	-6
CCCOc1ccc2[nH]c(C(=O)N/N=C/c3cc(OC)c(OC)c(OC)c3)cc2c1	.	.	.	-13	.	-43
CCCCC1=NN(C(=O)c2ccco2)C(O)(C(F)(F)F)C1 (centres undefined)	4	0	15*	3	13	7
